Calls of active or inactive are those of the source. The calls are words filed in the database; no cut-off is given here.
Experiments:
A549 [1] = experiment: Reversal of antiproliferative activity against human A549 cells in presence of N-acetyl-l-cysteine; format: functional, cell-based
Outline: (§1)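 ROS-dependence of growth inhibition: A549 cells pretreated with NAC (10 mM) or L-NAME (100 µM) for 2 h, then 100 µM compound for 24 h. Proliferation read by MTT assay at OD 570 nm.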

A549 [2] = experiment: Induction of p53 level in human A549 cells at 100 uM after 12 hrs by ELISA; format: functional, cell-based
Outline: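 p53, p21/WAF1 and p27kip1 in A549 lysates by sandwich ELISA after 1, 10 or 100 µM for 6-24 h. Lysate incubated 2 h for p53 and p27kip1, 1 h for p21, at room temperature. HRP-streptavidin and TMB used, absorbance read at 450 nm, values from standard curves. Three experiments, mean ± SE.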

A549 [3] = experiment: Cell cycle arrest in human A549 cells assessed as accumulation at subG1 phase at 100 uM after 72 hrs; format: functional
Outline: (§2)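 Flow cytometry of cell cycle: A549 (5 × 10^5 per 60 mm dish) treated next day with 50 or 100 µM for 24, 48 or 72 h. Adherent and floating cells pooled, fixed in PBS-MeOH 1:2 at 4 °C for at least 18 h, then stained 30 min in the dark with PI 50 µg/mL plus RNase A 50 µg/mL. Sub-G1 taken as the subdiploid fraction; at least three runs.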

A549 [4] = experiment: Inhibition of migration in human A549 cells; format: functional, cell-based
Outline: (§3)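 Transwell migration with 8 µm inserts, or Matrigel-coated inserts for invasion: 5 × 10^4 A549 cells in serum-free medium placed in the upper chamber over medium with 10% FBS, 24 h at 37 °C, 5% CO2. Migrated cells stained, dye extracted and read at 560 nm. Reported as percent of control; compound tested at 1 and 10 µM, with NAC pretreatment in reversal tests.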

A549 [5] = experiment: Cell cycle arrest in human A549 cells assessed as accumulation at S phase at 100 uM after 72 hrs; format: functional; outline: as §2
A549 [6] = experiment: Cell cycle arrest in human A549 cells assessed as accumulation at G2/M phase at 50 uM after 24 hrs; format: functional; outline: as §2
A549 [7] = experiment: Cell cycle arrest in human A549 cells assessed as accumulation at subG1 phase at 50 uM after 48 hrs; format: functional; outline: as §2
A549 [8] = experiment: Reversal of inhibition of migration in human A549 cells at 10 uM in presence of N-acetyl-l-cysteine; format: functional, cell-based; outline: as §3
A549 [9] = experiment: Inhibition of invasion in human A549 cells; format: functional, cell-based; outline: as §3
A549 [10] = experiment: Cell cycle arrest in human A549 cells assessed as accumulation at G1 phase at 100 uM after 48 hrs; format: functional; outline: as §2
A549 [11] = experiment: Cytotoxicity against human A549 cells after 24 hrs by TB dye exclusion assay; format: functional, cell-based; conditions: A549, 24 h
A549 [12] = experiment: Induction of apoptosis in human A549 cells assessed as DNA fragmentation after 24 hrs; format: functional, cell-based
Outline: (§4)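 Apoptosis by cytoplasmic mono- and oligonucleosomes (nucleosome ELISA): A549 cells given 1, 10 or 100 µM for 6, 12, 18 or 24 h and lysed, then lysate assayed photometrically. Expressed relative to control; three experiments, mean ± SE, ANOVA with Dunnett's test.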

A549 [13] = experiment: Induction of apoptosis in human A549 cells assessed as apoptotic nucleosome at 100 uM after 24 hrs; format: functional; outline: as §4
A549 [14] = experiment: Cell cycle arrest in human A549 cells assessed as accumulation at S phase at 50 uM after 48 hrs; format: functional; outline: as §2
A549 [15] = experiment: Antioxidant activity in human A549 cells assessed as increase in dichlorofluorescein florescence intensity after 30 mins relative to untreated cells; format: functional, cell-based
Outline: (§5)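 Intracellular ROS (H2O2/peroxide) by DCF fluorescence: A549 cells at 80% confluence exposed to 100 µM for 30 min, then 10 µM DCFH-DA 30 min in the dark, trypsinized and resuspended in PBS. Read by flow cytometry, ex 488 / em 525-550 nm. For scavenger tests, NAC (10 mM) or other agents given 30 min before compound.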

A549 [16] = experiment: Cell cycle arrest in human A549 cells assessed as accumulation at G2/M phase at 100 uM after 24 hrs; format: functional; outline: as §2
A549 [17] = experiment: Reversal of antiproliferative activity against human A549 cells in presence of nitro-L-arginine methyl ester; format: functional, cell-based; outline: as §1
A549 [18] = experiment: Antiproliferative activity against human A549 cells at 100 uM after 72 hrs by MTT assay; format: functional; conditions: A549, 72 h, values are per cent of control
Outline: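 MTT proliferation: A549 grown in medium with 10% FBS to 70-80% confluence, then exposed to compound for 24, 48 or 72 h. MTT added for 3 h at 37 °C, formazan dissolved in 2-propanol, OD 570 nm with 650 nm reference. Expressed as percent of control at 24 h; mean ± SE.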

A549 [19] = experiment: Cytotoxicity against human A549 cells after 72 hrs by TB dye exclusion assay; format: functional, cell-based; conditions: A549, 72 h
A549 [20] = experiment: Cell cycle arrest in human A549 cells assessed as accumulation at subG1 phase at 100 uM after 48 hrs; format: functional; outline: as §2
A549 [21] = experiment: Decrease in mitochondrial potential in human A549 cells assessed as decrease in fluorescent intensity of rhodamine 123 staining; format: functional, cell-based
Outline: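 Mitochondrial membrane potential: A549 cells with or without 100 µM for 6, 12, 18 or 24 h, then moved to serum-free medium containing 10 µM rhodamine 123 for 15 min at 37 °C. Cells collected and fluorescence read within 15 min, ex 490 / em 515 nm.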

A549 [22] = experiment: Cell cycle arrest in human A549 cells assessed as accumulation at subG1 phase at 50 uM after 72 hrs; format: functional; outline: as §2
A549 [23] = experiment: Induction of cytochrome C release in human A549 cells by ELISA; format: functional, cell-based; conditions: TDE = time-dependent effect
Outline: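 Cytochrome c release: A549 cells given 100 µM or DMSO vehicle for 6, 12, 18 or 24 h at 37 °C. Cytosolic fraction taken by digitonin permeabilization and mitochondrial fraction by detergent lysis, each measured by cytochrome c ELISA. Three experiments, mean ± SE.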

A549 [24] = experiment: Cell cycle arrest in human A549 cells assessed as accumulation at subG1 phase at 50 uM after 24 hrs; format: functional; outline: as §2
A549 [25] = experiment: Increase in Bax level in human A549 cells after 6 hrs by ELISA; format: functional, cell-based
Outline: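 Bax and Bcl-2 in A549 lysates by sandwich ELISA after 1, 10 or 100 µM for 6-24 h. Lysate incubated 1 h at room temperature, HRP-streptavidin and TMB used, absorbance read at 450 nm. Levels interpolated from protein standard curves and compared with vehicle; three experiments, mean ± SE, ANOVA with Dunnett's test.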

A549 [26] = experiment: Cytotoxicity against human A549 cells after 24 hrs by MTT assay; format: functional, cell-based; conditions: A549, 24 h
A549 [27] = experiment: Antioxidant activity in human A549 cells assessed as N-acetyl-l-cysteine-induced production of H2O2; format: functional, cell-based; outline: as §5

**Q.** How did the Activity (A549 [1]) turn out when `C=C1OC(=O)/C(=C/CCCCCCCCCCCCC)[C@@H]1O` [ISOOBTUSILACTONE A] was run?
**A.** The Activity was “inactive”.

**Q.** What about the Activity (A549 [2]) of the same molecule?
**A.** The Activity was “Active”.

**Q.** And the Activity (A549 [3])?
**A.** The Activity was 60.25%.

**Q.** What about the Activity (A549 [4]) of the same molecule?
**A.** Its Activity is “Active”.

**Q.** What about the Activity (A549 [5]) of the same molecule?
**A.** The Activity was 16.24%.

**Q.** And the Activity (A549 [6])?
**A.** Its Activity is 17.26%.

**Q.** And the Activity (A549 [7])?
**A.** Its Activity is 36.73%.

**Q.** And the Activity (A549 [8])?
**A.** Its Activity is “Active”.

**Q.** What about the Activity (A549 [9]) of the same molecule?
**A.** The Activity was “Active”.

**Q.** What about the Activity (A549 [10]) of the same molecule?
**A.** The Activity was 43.08%.

**Q.** What about the IC50 (A549 [11]) of the same molecule?
**A.** Its IC50 is 4.17 µM.

**Q.** What about the Activity (A549 [12]) of the same molecule?
**A.** The Activity was “Active”.

**Q.** And the Activity (A549 [13])?
**A.** Its Activity is 25.

**Q.** And the Activity (A549 [14])?
**A.** Its Activity is 46.72%.

**Q.** And the Activity (A549 [15])?
**A.** The Activity was “Active”.

**Q.** And the Activity (A549 [16])?
**A.** The Activity was 18.18%.

**Q.** And the Activity (A549 [17])?
**A.** Its Activity is “Active”.

**Q.** What about the growth, % of control at 100 µM (A549 [18]) of the same molecule?
**A.** Its growth, % of control at 100 µM is 2.75%.

**Q.** What about the IC50 (A549 [19]) of the same molecule?
**A.** The IC50 was 0.724 µM.

**Q.** And the Activity (A549 [20])?
**A.** The Activity was 47.64%.

**Q.** And the Activity (A549 [21])?
**A.** Its Activity is “Active”.

**Q.** And the Activity (A549 [22])?
**A.** The Activity was 54.08%.

**Q.** And the Activity (A549 [23])?
**A.** Its Activity is “tde”.

**Q.** What about the Activity (A549 [24]) of the same molecule?
**A.** The Activity was 16.69%.

**Q.** And the Activity (A549 [25])?
**A.** The Activity was “Active”.

**Q.** What about the IC50 (A549 [26]) of the same molecule?
**A.** The IC50 was 5.13 µM.

**Q.** And the Activity (A549 [27])?
**A.** Its Activity is “Active”.
